# HIF activator = HIF pathway transcriptional activators, primary screen, cell-based, U2OS HRE-luciferase, luminescence; U2OS HRE-luciferase reporter; normalized: DMSO 0%, desferrioxamine 100%; activation, % at 7.5 µM (by protocol); 300,000 compounds, 0.32% hits; AID 1910, 2009;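 active = mean activation of at least 10% of the iron chelator positive control signal, with at least half of replicates also reaching 10%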
# Rad51 HR inh = human RAD51 strand exchange inhibitors, primary screen, biochemical, fluorescence; DNA repair protein RAD51 homolog 1 (Homo sapiens), Q06609; hRad51 DNA strand exchange, fluorescence dequenching; inhibition, % at 10 µM; 200,000 compounds, 0.085% hits; AID 1385, 2008;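 active = inhibition above 40% at the single screening dose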;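 also: 0% = DMSO control wells and 100% = blanks with heterologous ssDNA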
# Target sequence (Q06609 whole entry, looked up): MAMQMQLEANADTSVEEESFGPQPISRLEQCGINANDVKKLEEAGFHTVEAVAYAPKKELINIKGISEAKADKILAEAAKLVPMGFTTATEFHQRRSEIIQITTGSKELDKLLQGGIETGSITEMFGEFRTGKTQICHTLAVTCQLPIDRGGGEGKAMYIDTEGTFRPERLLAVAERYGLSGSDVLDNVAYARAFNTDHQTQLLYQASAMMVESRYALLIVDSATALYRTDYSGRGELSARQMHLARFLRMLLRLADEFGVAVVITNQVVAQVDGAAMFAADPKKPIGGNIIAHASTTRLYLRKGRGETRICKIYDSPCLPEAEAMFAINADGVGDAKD
#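 Material: Human Rad51 nucleoprotein filaments preassembled on unlabelled ssDNA | Also added: Labelled 47-mer dsDNA for strand exchange | Dosing: Single dose, 10 µM final compound | Schedule: 30-min compound preincubation and 15-min exchange, both room temperature | Technique: Fluorescence dequenching at 485/520 nm | Measure: Percent inhibition relative to plate controls and blanks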
# ABHD5-PLIN5 inh = ABHD5-PLIN5 interaction inhibitors, primary screen, cell lysate, split luciferase complementation, luminescence; Perilipin-5 (Homo sapiens) + 1-acylglycerol-3-phosphate O-acyltransferase ABHD5 (Homo …; Split G. princeps luciferase complementation, 4 h; inhibition, % at 4 µM; 360,000 compounds, 0.78% hits;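 active = inhibition above the mean inhibition across every tested compound plus 3 SD, cut at about 22% in these data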;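 also: 0% = DMSO only wells and the 100% control is not disclosed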
# FXN GAA850 act = FXN promoter activators, primary screen, cell-based, luciferase luminescence, HEK293 lucGAA850; HEK293 lucGAA850 FXN promoter luciferase reporter, 24 h; percent of 10 µM SAHA response; activation, % at 6 µM; 360,000 compounds, 0.56% hits;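 active = activation above the average of all compounds screened plus 3 SD, cutoff fixed separately per campaign, cut at about 7.5% in these data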;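 also: 0% = DMSO wells and 100% = 10 µM SAHA wells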
# H9c2 TAG inh = inhibitors of triacylglycerol accumulation, primary screen, cell-based, uHTS, fluorescence, H9c2. H9c2 cells, Nile Red lipid (TAG) fluorescence; cells loaded with 200 µM oleic acid. inhibition, % at 12.5 µM. 230,000 compounds, 0.66% hits;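 active = pattern-corrected inhibition of lipid staining of at least 50% with the nuclear-stain viability signal not falling by more than 50%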;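 also: 0% = DMSO wells and 100% = triacsin C control wells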
# Hsp70 activator = Hsp70 transcriptional activators, primary screen, cell-based, HeLa, Hsp70 promoter luciferase, luminescence, 10 µM. activation, % at 10 µM. HeLa Hsp70 promoter luciferase reporter; scaled: vehicle 0, proteasome-inhibitor control 100%. 200,000 compounds, 0.04% hits;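 active = activation above the mean across all tested compounds plus 3 SD, cutoff set per campaign, cut at about 5.5% in these data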;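 also: 100% = MG132 at 30 µM as the positive control and 0% = DMSO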
# ABHD5-PLIN5 conf = ABHD5-PLIN5 interaction inhibitors, confirmation, biochemical, luminescence; AID 651612, 2012; inhibition, % at 4 µM; shares compounds with ABHD5-PLIN5 inh; 2,200 compounds, 67% hits; in the data active = inhibition above about 23%;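 also: 0% = DMSO vehicle wells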
# HNF4 split-luc = HNF4 dimerization inhibitors, counter-screen for ABHD5-PLIN5 interaction inhibitor project, biochemical, split-luciferase complementation, luminescence | inhibition, % at 4 µM | 2,200 compounds, 77% hits | shares compounds with ABHD5-PLIN5 inh;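 active = mean inhibition across replicate wells exceeding the computed hit threshold, cut at about 13% in these data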;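 also: light from luciferase halves that rejoin when HNF4 fusion proteins dimerize; 0% = DMSO only wells and the 100% control is not given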
# TAG conf = triacylglycerol accumulation inhibitors, retest, confirmation, cell-based, single concentration, Nile Red fluorescence, H9c2; shares compounds with H9c2 TAG inh; H9c2 lipid accumulation; cells loaded with 200 µM oleic acid; inhibition, % at 12.5 µM; 990 compounds, 71% hits;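 active = mean inhibition across replicates of 40% or more; inactive = mean inhibition below 40%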;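 also: plate controls were DMSO only wells for no effect and Triacsin C treated wells for full effect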
# Starred values were filed as active, the others as inactive; x = not tested or not shown. The list is not random: actives were taken first. Their share in the collection is about 1.9%.
SMILES,HIF activator,Rad51 HR inh,ABHD5-PLIN5 inh,FXN GAA850 act,H9c2 TAG inh,Hsp70 activator,TAG conf,others
CN1C(=O)C(=Cc2cccnc2)C(=O)N(C)C1=O,-1,-11,27*,0,3,x,x,ABHD5-PLIN5 conf=37*;HNF4 split-luc=49*
CN1C2CCC1C(C(=O)O)C(OC(=O)c1ccccc1)C2 (stereo unspecified),x,x,5,-1,x,x,x,
CCN1C[C@@]2(COC)C3[C@@H](OC)[C@H]4[C@@H]1[C@@]3(C1C[C@H]3[C@H](OC(C)=O)C1[C@]4(OC(C)=O)C[C@H]3OC)[C@@H](OC)C[C@H]2OC(C)=O (stereo partly specified),0,4,-6,-3,x,x,x,
COc1cccc(C(=O)C2CCCN(Cc3ccc(F)cc3)C2)c1 (stereo unspecified),-1,x,0,1,x,x,x,
Cc1nn(CC(C)C)c(Cl)c1C(=O)NC1CCCC1,x,x,-1,0,6,x,x,
O=P(O)(O)CN1CCNCCN(CP(=O)(O)O)CCNCC1,x,x,2,0,57*,x,63*,
Cc1cc(/C=C2\C(=O)NC(=O)N(c3ccc(Cl)cc3)C2=O)c(C)n1-c1cccc(C(=O)O)c1,-3,x,12,2,x,x,x,
CCCCn1c(N)c(C(=O)NCc2cccs2)c2nc3ccccc3nc21,0,-4,-31,-1,67*,0,1,
CCOC(=O)[C@]12Cc3cc(OC)ccc3[C@H]1N(Cc1ccccc1)C(=O)c1ccccc12,x,x,-10,-3,-2,x,x,
O=C1CC(=O)N(c2ccccc2F)C(=O)N1,-2,x,23*,4,x,x,x,ABHD5-PLIN5 conf=12;HNF4 split-luc=70*
COC(=O)C1=C(c2cc3ccccc3s2)C[C@@H]2CC[C@H]1N2C(=O)N1CCOCC1,1,-2,5,-5,52*,x,45*,
COC(=O)C1=C(c2ccccc2OCc2ccccc2)C[C@@H]2CC[C@H]1N2C(=O)NCc1ccc(OC)c(OC)c1,x,x,2,-6,56*,x,28,
CCOC(=O)C(NC(=O)CC)(Nc1ccc(C(O)(C(=O)OCC)C(F)(F)F)cc1C)C(F)(F)F (stereo unspecified),0,5,-11,-4,55*,0,23,
Cc1[nH]c2ccccc2c1CN1CCCCC1,x,x,0,2,-6,x,x,
CC(C)C(O)(C(=O)OCC1=CCN2CCC(O)C12)C(C)O (stereo unspecified),x,x,-2,-3,x,x,x,
CN1C(=O)C(=Cc2ccc(N3CCOCC3)c([N+](=O)[O-])c2)C(=O)N(C)C1=O,-1,12,x,x,x,0,x,
O=C1NC(=O)N(c2ccccc2)C(=O)/C1=C/c1coc2ccc(O)cc2c1=O,0,-21,37*,-2,11,x,x,ABHD5-PLIN5 conf=90*;HNF4 split-luc=88*

# From PubChem BioAssay
